Assays:
MDA-MB-231 = assay: Growth inhibition of human MDA-MB-231 cells at 10 uM after 48 hrs; assay type: functional; conditions: MDA-MB-231, 48 h, read-out: GI
Procedure, shortened: (§1)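 Single-dose primary screen in the NCI 60 human tumour cell line panel, run at the NCI facility. The panel covers nine subpanels: leukaemia, non-small cell lung, colon, CNS, melanoma, ovarian, renal, prostate and breast. Read-out was percent growth of treated cells, shown as a mean graph and reported as percent growth inhibition.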

SNB-19 = assay: Growth inhibition of human SNB19 cells at 10 uM after 48 hrs; assay type: functional; conditions: SNB-19, 48 h, read-out: GI
Procedure, shortened: (§2)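 NCI 60-cell-line disease-oriented human tumor panel, single-dose primary screen at 10 µM. Data given as mean-graph percent growth of treated cells, reported as percent growth inhibition (GI %).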

[1] = Growth inhibition of human NCI-ADR-RES cells at 10 uM after 48 hrs; assay type: functional; conditions: read-out: GI; procedure, shortened: as §1
TK-10 = assay: Growth inhibition of human TK10 cells at 10 uM after 48 hrs; assay type: functional; conditions: TK-10, 48 h, read-out: GI; procedure, shortened: as §2
[2] = Growth inhibition of human SF539 cells at 10 uM after 48 hrs; assay type: functional; conditions: SF-539, 48 h, read-out: GI; procedure, shortened: as §2
A549 = assay: Growth inhibition of human A549 cells at 10 uM after 48 hrs; assay type: functional; conditions: A549, 48 h, read-out: GI; procedure, shortened: as §1
ACHN = assay: Growth inhibition of human ACHN cells at 10 uM after 48 hrs; assay type: functional; conditions: read-out: GI; procedure, shortened: as §1
[3] = Cytotoxicity against human CNS cancer cells at 10 uM after 48 hrs; assay type: functional; conditions: Cancer cell lines
[4] = Cytotoxicity against human colon cancer cells at 10 uM after 48 hrs; assay type: functional; conditions: Cancer cell lines; procedure, shortened: as §1
SNB-75 = assay: Growth inhibition of human SNB75 cells at 10 uM after 48 hrs; assay type: functional; conditions: SNB-75, 48 h, read-out: GI; procedure, shortened: as §2
[5] = Cytotoxicity against human renal cancer cells at 10 uM after 48 hrs; assay type: functional; conditions: Cancer cell lines
Dihydrofolate reductase = molecular target: T1, Dihydrofolate reductase (Bos taurus, UniProt P00376); assay: Inhibition of bovine liver DHFR measured for every 1 min of 10 mins
T1 sequence (P00376 whole entry): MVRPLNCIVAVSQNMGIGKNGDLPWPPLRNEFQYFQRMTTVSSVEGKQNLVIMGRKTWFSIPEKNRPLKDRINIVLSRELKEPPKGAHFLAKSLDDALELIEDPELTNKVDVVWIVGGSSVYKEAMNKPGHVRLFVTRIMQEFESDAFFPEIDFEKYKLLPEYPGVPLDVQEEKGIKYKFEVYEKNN

NCI-H322M = assay: Growth inhibition of human NCI-H322M cells at 10 uM after 48 hrs; assay type: functional; conditions: read-out: GI; procedure, shortened: as §1
DU-145 = assay: Growth inhibition of human DU145 cells at 10 uM after 48 hrs; assay type: functional; conditions: DU-145, 48 h, read-out: GI; procedure, shortened: as §1
SR = assay: Growth inhibition of human SR cells at 10 uM after 48 hrs; assay type: functional; conditions: read-out: GI; procedure, shortened: as §2
SF-268 = assay: Growth inhibition of human SF268 cells at 10 uM after 48 hrs; assay type: functional; conditions: SF-268, 48 h, read-out: GI; procedure, shortened: as §2
[6] = Growth inhibition of human EKVX cells at 10 uM after 48 hrs; assay type: functional; conditions: read-out: GI; procedure, shortened: as §1
SN12C = assay: Growth inhibition of human SN12C cells at 10 uM after 48 hrs; assay type: functional; conditions: read-out: GI; procedure, shortened: as §2
SK-MEL-28 = assay: Growth inhibition of human SK-MEL-28 cells at 10 uM after 48 hrs; assay type: functional; conditions: SK-MEL-28, 48 h, read-out: GI; procedure, shortened: as §2
[7] = Growth inhibition of human OVCAR5 cells at 10 uM after 48 hrs; assay type: functional; conditions: OVCAR-5, 48 h, read-out: GI; procedure, shortened: as §1
[8] = Growth inhibition of human HOP92 cells at 10 uM after 48 hrs; assay type: functional; conditions: HOP-92, 48 h, read-out: GI; procedure, shortened: as §1
UACC-62 = assay: Growth inhibition of human UACC62 cells at 10 uM after 48 hrs; assay type: functional; conditions: UACC-62, 48 h, read-out: GI; procedure, shortened: as §2
[9] = Growth inhibition of human Hs 578T cells at 10 uM after 48 hrs; assay type: functional; conditions: read-out: GI; procedure, shortened: as §1
U-251 = assay: Growth inhibition of human U251 cells at 10 uM after 48 hrs; assay type: functional; conditions: U-251, 48 h, read-out: GI; procedure, shortened: as §2
NCI-H23 = assay: Growth inhibition of human NCI-H23 cells at 10 uM after 48 hrs; assay type: functional; conditions: NCI-H23, 48 h, read-out: GI; procedure, shortened: as §1
[10] = Growth inhibition of human OVCAR4 cells at 10 uM after 48 hrs; assay type: functional; conditions: OVCAR-4, 48 h, read-out: GI; procedure, shortened: as §1
SK-OV-3 = assay: Growth inhibition of human SKOV3 cells at 10 uM after 48 hrs; assay type: functional; conditions: SK-OV-3, 48 h, read-out: GI; procedure, shortened: as §2
PC-3 = assay: Growth inhibition of human PC3 cells at 10 uM after 48 hrs; assay type: functional; conditions: PC-3, 48 h, read-out: GI; procedure, shortened: as §1
HOP-62 = assay: Growth inhibition of human HOP62 cells at 10 uM after 48 hrs; assay type: functional; conditions: HOP-62, 48 h, read-out: GI; procedure, shortened: as §1
CAKI-1 = assay: Growth inhibition of human CAKI-1 cells at 10 uM after 48 hrs; assay type: functional; conditions: CAKI-1, 48 h, read-out: GI; procedure, shortened: as §1
KM12 = assay: Growth inhibition of human KM12 cells at 10 uM after 48 hrs; assay type: functional; conditions: KM12, 48 h, read-out: GI; procedure, shortened: as §1
[11] = Cytotoxicity against human melanoma cells at 10 uM after 48 hrs; assay type: functional; conditions: Melanoma cell; procedure, shortened: as §1
[12] = Cytotoxicity against human prostate cancer cells at 10 uM after 48 hrs; assay type: functional; conditions: Cancer cell lines
NCI-H460 = assay: Growth inhibition of human NCI-H460 cells at 10 uM after 48 hrs; assay type: functional; conditions: NCI-H460, 48 h, read-out: GI; procedure, shortened: as §1
MDA-MB-435 = assay: Growth inhibition of human MDA-MB-435 cells at 10 uM after 48 hrs; assay type: functional; conditions: MDA-MB-435, 48 h, read-out: GI; procedure, shortened: as §1
SK-MEL-5 = assay: Growth inhibition of human SK-MEL-5 cells at 10 uM after 48 hrs; assay type: functional; conditions: SK-MEL-5, 48 h, read-out: GI; procedure, shortened: as §2
[13] = Cytotoxicity against human breast cancer cells at 10 uM after 48 hrs; assay type: functional; conditions: Cancer cell lines; procedure, shortened: as §1
[14] = Cytotoxicity against human leukemia cells at 10 uM after 48 hrs; assay type: functional; conditions: Leukemia cell
SK-MEL-2 = assay: Growth inhibition of human SK-MEL-2 cells at 10 uM after 48 hrs; assay type: functional; conditions: SK-MEL-2, 48 h, read-out: GI; procedure, shortened: as §2
786-0 = assay: Growth inhibition of human 786-0 cells at 10 uM after 48 hrs; assay type: functional; conditions: 786-0, 48 h, read-out: GI; procedure, shortened: as §1
SF-295 = assay: Growth inhibition of human SF295 cells at 10 uM after 48 hrs; assay type: functional; conditions: SF-295, 48 h, read-out: GI; procedure, shortened: as §2
OVCAR-3 = assay: Growth inhibition of human OVCAR3 cells at 10 uM after 48 hrs; assay type: functional; conditions: OVCAR-3, 48 h, read-out: GI; procedure, shortened: as §1
OVCAR-8 = assay: Growth inhibition of human OVCAR8 cells at 10 uM after 48 hrs; assay type: functional; conditions: OVCAR-8, 48 h, read-out: GI; procedure, shortened: as §1
MCF7 = assay: Growth inhibition of human MCF7 cells at 10 uM after 48 hrs; assay type: functional; conditions: MCF7, 48 h, read-out: GI; procedure, shortened: as §1
IGROV-1 = assay: Growth inhibition of human IGROV1 cells at 10 uM after 48 hrs; assay type: functional; conditions: IGROV-1, 48 h, read-out: GI; procedure, shortened: as §1
[15] = Growth inhibition of human UO31 cells at 10 uM after 48 hrs; assay type: functional; conditions: UO-31, 48 h, read-out: GI; procedure, shortened: as §2
T47D = assay: Growth inhibition of human T47D cells at 10 uM after 48 hrs; assay type: functional; conditions: read-out: GI; procedure, shortened: as §2
K562 = assay: Growth inhibition of human K562 cells at 10 uM after 48 hrs; assay type: functional; conditions: K562, 48 h, read-out: GI; procedure, shortened: as §1
A498 = assay: Growth inhibition of human A498 cells at 10 uM after 48 hrs; assay type: functional; conditions: A498, 48 h, read-out: GI; procedure, shortened: as §1
[16] = Cytotoxicity against human non-small cell lung cancer cells at 10 uM after 48 hrs; assay type: functional; conditions: Cancer cell lines; procedure, shortened: as §1
[17] = Growth inhibition of human UACC257 cells at 10 uM after 48 hrs; assay type: functional; conditions: UACC-257, 48 h, read-out: GI; procedure, shortened: as §2
[18] = read-out: LC50 (the source's name)

COc1ccc(/C=C2\CCCc3c2nc(C)nc3-c2ccc(OC)c(OC)c2)cc1OC
inhibition of growth at 10 µM (MDA-MB-231): 92.9%
inhibition of growth at 10 µM (SNB-19): 39.6%
inhibition of growth at 10 µM [1]: 88.8%
inhibition of growth at 10 µM (TK-10): 87.8%
inhibition of growth at 10 µM [2]: 82.9%
inhibition of growth at 10 µM (A549): 82.1%
inhibition of growth at 10 µM (ACHN): 90.2%
GI50 [3]: 34.2 µM
TGI [3]: > 100 µM
CC50 [3, 18]: > 100 µM
GI50 [4]: 28.9 µM
TGI [4]: 88.9 µM
CC50 [4, 18]: > 100 µM
inhibition of growth at 10 µM (SNB-75): 64.8%
CC50 [5]: 96.9 µM
GI50 [5]: 23.7 µM
TGI [5]: 98.7 µM
IC50 (Dihydrofolate reductase): 0.1 µM
inhibition of growth at 10 µM (NCI-H322M): 52.6%
inhibition of growth at 10 µM (DU-145): 92.7%
inhibition of growth at 10 µM (SR): < 30%
inhibition of growth at 10 µM (SF-268): 80%
inhibition of growth at 10 µM [6]: < 30%
inhibition of growth at 10 µM (SN12C): 94.1%
inhibition of growth at 10 µM (SK-MEL-28): 77%
inhibition of growth at 10 µM [7]: 95.3%
inhibition of growth at 10 µM [8]: 69.9%
inhibition of growth at 10 µM (UACC-62): 89.1%
inhibition of growth at 10 µM [9]: 41%
inhibition of growth at 10 µM (U-251): 81.8%
inhibition of growth at 10 µM (NCI-H23): 70.9%
inhibition of growth at 10 µM [10]: 79.1%
inhibition of growth at 10 µM (SK-OV-3): 93%
inhibition of growth at 10 µM (PC-3): 68%
inhibition of growth at 10 µM (HOP-62): 67.9%
inhibition of growth at 10 µM (CAKI-1): 94.9%
inhibition of growth at 10 µM (KM12): 93.8%
GI50 [11]: 26.9 µM
TGI [11]: > 100 µM
CC50 [11, 18]: > 100 µM
GI50 [12]: 26.9 µM
LC50 [12]: > 100 µM
TGI [12]: > 100 µM
inhibition of growth at 10 µM (NCI-H460): 99.4%
inhibition of growth at 10 µM (MDA-MB-435): 98.5%
inhibition of growth at 10 µM (SK-MEL-5): 93.8%
GI50 [13]: 15.7 µM
LC50 (concentration killing 50% of cells) [13]: 99.2 µM
TGI [13]: 80.6 µM
GI50 [14]: 6.8 µM
LC50 [14]: > 100 µM
TGI [14]: 92.7 µM
inhibition of growth at 10 µM (SK-MEL-2): 94.1%
inhibition of growth at 10 µM (786-0): 90.8%
inhibition of growth at 10 µM (SF-295): 97%
inhibition of growth at 10 µM (OVCAR-3): 97.1%
inhibition of growth at 10 µM (OVCAR-8): 96.9%
inhibition of growth at 10 µM (MCF7): 73.7%
inhibition of growth at 10 µM (IGROV-1): 75.6%
inhibition of growth at 10 µM [15]: 65.7%
inhibition of growth at 10 µM (T47D): 88.8%
inhibition of growth at 10 µM (K562): 94.1%
inhibition of growth at 10 µM (A498): 94.1%
GI50 [16]: 37.8 µM
TGI [16]: 90.2 µM
CC50 [16, 18]: > 100 µM
inhibition of growth at 10 µM [17]: 79.8%

Source: ChEMBL document CHEMBL3112482, “Nonclassical antifolates, part 5. Benzodiazepine analogs as a new class of DHFR inhibitors: synthesis, antitumor testing and molecular modeling study” (Eur J Med Chem, 2014)
